From publication PMC5435512 (Pain, 2017)

What was measured:
[1] = test system: cisplatin-induced mechanical allodynia; experiment: Von Frey test, cisplatin-induced mechanical allodynia in mice; assay type: in vivo
[2] = test system: HDAC6 compared with Class I HDACs; settings: 42; cited from earlier work
[3] = test system: tibial nerve mitochondrial respiration; experiment: Mitochondrial bioenergetics; assay type: in vivo, mice
How it was run: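 Tibial nerves were run in an islet-capture XF24 plate in XF medium with 5.5 mM glucose, 0.5 mM pyruvate and 1 mM glutamine. Oligomycin (12 μM), FCCP (20 μM) and rotenone/antimycin A (20 μM each) were injected in sequence, with 4 cycles (3-min mix/3-min wait/4-min measure) at baseline and after each injection. Basal, ATP-linked, proton leak, maximal and non-mitochondrial OCR were derived.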

[4] = test system: rat DRG neurons; experiment: Mitochondrial movement in cultured DRG neurons; assay type: cell-based; settings: rat DRG neuron cultures, 3 hours
How it was run: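 Commercial DRG neurons were cultured 5–7 days, then given BacMam 2.0 GFP mitochondrial label 24 h before treatment. […] Live imaging was done at 37°C in CO2-independent Hibernate E medium that still contained the drugs, and mitochondrial movement was scored.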

[5] = test system: DRG neurons; experiment: Mitochondrial bioenergetics in DRG neurons isolated from treated mice; assay type: in vivo
How it was run: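 Cells were cultured overnight in an XF24 plate in Ham's F10 + N2, switched to XF medium 1 h before the run. Injections: oligomycin 2 μM, FCCP 4 μM, rotenone/antimycin A 2 μM each. Cycles: 2-min mix/3-min wait/2-min measure ×3. OCR was normalised to protein; basal, ATP-linked, leak and maximal respiration were derived.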

[6] = test system: IENF density; experiment: Intra-epidermal nerve fiber; assay type: in vivo, mice
How it was run: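 Plantar hind-paw biopsies were cut as 25 μm frozen sections and stained for PGP9.5 and collagen IV, then imaged by confocal. IENFs crossing the dermal–epidermal junction were counted per mm of epidermis. Five random images per mouse, 4 mice/group, blinded analysis.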

[7] = test system: HDAC1-9; experiment: HDAC enzyme assays, other isoforms; assay type: biochemical
How it was run: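 Test compound was diluted in 50 mM HEPES pH 7.4, 100 mM KCl, 0.001% Tween-20, 0.05% BSA and 20 μM TCEP, then preincubated 24 h with recombinant HDAC enzyme. Substrate at Km, with trypsin, was then added: acetyl-lysine tripeptide for HDAC1/2/3/6, trifluoroacetyl-lysine tripeptide for HDAC4/5/7/8/9. […] release was read over 30 min and the linear rate taken. IC50 came from a 4-parameter fit.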

[8] = test system: α-tubulin acetylation in SK-N-BE2 cells; experiment: Western blot of acetylated α-tubulin in SK-N-BE2 cells; assay type: cell-based; settings: 5 hours
How it was run: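 SK-N-BE2 cells grown to 70% confluence, then exposed 5 h to test compound in DMSO (0.1% DMSO final in all wells). Cells PBS-washed, lysed in cold RIPA buffer with protease inhibitors and PMSF, sonicated, and centrifuged. Supernatants immunoblotted for acetylated α-tubulin (mouse monoclonal) and, as a non-HDAC6 substrate, histone H2BK5ac (rabbit polyclonal).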

[9] = test system: histone acetylation in SK-N-BE2 cells; experiment: Western blot of histone acetylation; assay type: cell-based; settings: 5 hours, 3 nM to 10 μM
How it was run: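 SK-N-BE2 cells at 70% confluence were treated 5 h with test compound at 3 nM–10 μM final, with DMSO 0.1% total. Cells were washed in cold PBS and lysed in RIPA with protease inhibitors/PMSF, 10 min on ice. Lysates were sonicated and centrifuged. Supernatants were immunoblotted for histone H2BK5ac (rabbit polyclonal) and acetylated α-tubulin (mouse monoclonal).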

[10] = In vivo pharmacokinetics in mice; settings: 5 mg/kg i.p.
How it was run: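 Mice were fasted overnight and given a single 5 mg/kg i.p. dose in 10% dimethylacetamide + 10% Solutol HS 15 in saline. Retro-orbital blood was taken at 5, 15, 30 min and 1, 2, 4, 8, 24 h. Plasma was spun at 2,000 × g, 5 min, 4°C. Levels were measured by LC-MS/MS against a standard curve in mouse plasma, then PK parameters calculated; n=3/group.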

[11] = test system: paclitaxel-induced mechanical allodynia; experiment: Von Frey test, paclitaxel-induced mechanical allodynia in rats; assay type: in vivo; settings: 3 mg/kg oral twice daily for 7 days, last day tested
[12] = test system: GFAP expression; experiment: GFAP immunofluorescence in spinal cord dorsal horn; assay type: in vivo; settings: cisplatin-treated mice, 3 doses of 10 mg/kg
[13] = test system: cisplatin-induced numbness; experiment: Adhesive removal test; assay type: in vivo; settings: mice, treatment starting after 2 rounds of cisplatin, tested in week 5
How it was run: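 Test compound in 20% 2-hydroxypropyl-β-cyclodextrin + 0.5% hydroxypropyl methylcellulose in water, given i.p. at 3 or 10 mg/kg. A round adhesive patch was placed on the plantar hind paws. Time to a behavioural response (shaking, attempted removal) was recorded within a 15-minute test.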

[14] = test system: α-tubulin acetylation; experiment: Western blot of acetylated α-tubulin in tibial nerves; assay type: in vivo; settings: mice, saline or cisplatin followed by 11 doses
How it was run: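 Tibial nerves were first run in an XF24 OCR assay (XF medium with 5.5 mM glucose, 0.5 mM pyruvate, 1 mM glutamine). The same nerves were then western-blotted for acetylated α-tubulin with a rabbit monoclonal.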

[15] = test system: Cox IV, SDHA and VDAC; experiment: Western blot of mitochondrial proteins in tibial nerves; assay type: in vivo, mice; settings: 2 rounds of cisplatin and 11 injections
[16] = test system: cisplatin-induced spontaneous pain; settings: cisplatin-treated mice, 2 weeks of daily treatment

Compound: O=C(CCCCCCNC(=O)c1cnc(N(c2ccccc2)c2ccccc2)nc1)NO [ACY-1215, Ricolinostat, reference compound]
- persistence of the beneficial effect after completion of treatment ([1]; 30 mg/kg oral daily for two weeks, last time point tested): still present one week after completion of treatment
- selectivity against HDAC6 compared with Class I HDACs [2]: over 10 fold

Compound: N.N.[Cl][Pt][Cl] [cisplatin, Cisplatin, reference compound]
- mitochondrial respiration in tibial nerves ([3]; mice, 2 cycles of cisplatin 2.3 mg/kg i.p. x 5 days): significantly decreased mitochondrial respiration
- percentage of moving mitochondria ([4]; cisplatin 80 μM, vs vehicle): decreased the percentage of moving mitochondria
- mitochondrial bioenergetics in DRG neurons ([5]; mice, 2 rounds of cisplatin): overall decrease in mitochondrial bioenergetics
- IENF density in plantar surface of the paw ([6]; mice, 2 cycles of cisplatin): reduced the IENF density

Compound: ACY-1083
- inhibitory activity against other enzymes [7]: negligible inhibitory activity against other enzymes
- selectivity for HDAC6 over all other HDAC isoforms tested ([7]; HDAC1-9): 260 fold
- selectivity towards HDAC6 in cells (α-tubulin vs histone acetylation) [8]: over 300 fold
- concentration at which the increase in α-tubulin acetylation starts ([8]; 3 nM to 10 μM): 30 nM
- concentration at which an effect on histone acetylation is evident [9]: 10 µM
- biologically active plasma exposure after dosing [10]: 8 hours
- half-life (T1/2) [10]: 3.5 h
- maximum plasma concentration (Cmax) [10]: 936 ng/mL
- mechanical sensitivity in the absence of cisplatin treatment ([1]; 10 mg/kg): did not alter mechanical sensitivity
- time after the first dose at which the effect was first detected ([1]; 10 mg/kg i.p.): 24 h
- effect of a second round of 7 daily injections on mechanical allodynia ([1]; 10 mg/kg, 7 days, 7 days rest): transiently reversed cisplatin-induced mechanical allodynia again
- prevention of development of mechanical allodynia ([1]; administered i.p. 1 hour prior to each dose of cisplatin): capable of preventing the development of mechanical allodynia
- persistence of the protective effect after the last dose [11]: ≥ 3 days
- GFAP expression in dorsal horn of spinal cord [12]: normalized GFAP expression to levels comparable to saline-treated animals
- cisplatin-induced numbness: time to respond to adhesive patch [13]: normalized the response time
- α-tubulin acetylation in tibial nerves [14]: increased α-tubulin acetylation
- mitochondrial respiration in tibial nerve of cisplatin-treated mice ([3]; 2 cycles of cisplatin followed by 11 doses): normalized all aspects of the cisplatin-induced decrease in mitochondrial respiration
- mitochondrial bioenergetics in tibial nerve, treatment alone ([3]; mice without cisplatin, 11 doses): did not have any effect on mitochondrial bioenergetics
- Cox IV levels in tibial nerve of cisplatin-treated mice [15]: normalized Cox IV levels
- percentage of moving mitochondria, co-administration with cisplatin ([4]; 100 nM with cisplatin 80 μM): prevented this cisplatin-induced decrease in mitochondrial transport
- mitochondrial bioenergetics in DRG neurons of cisplatin-treated mice ([5]; 2 rounds of cisplatin and 11 injections): did not detect a similar recovery
- mitochondrial bioenergetics in DRG neurons, treatment alone ([5]; mice without cisplatin, either time point): did not have any effect on mitochondrial bioenergetics in DRG neurons
- mitochondrial bioenergetics in DRG neurons of cisplatin-treated mice ([5]; two weeks of treatment, 2 weeks after the last dose): significant recovery of mitochondrial bioenergetics
- IENF density in cisplatin-treated mice, prolonged regimen ([6]; 2 cycles of cisplatin and 11 doses): completely reversed the cisplatin-induced loss of IENFs
- IENF density in cisplatin-treated mice, short-term treatment ([6]; short-term treatment): had no effect on IENF density
- spontaneous pain: preference for retigabine-paired light chamber [16]: did not develop a preference for the retigabine-paired light chamber
